Measurements taken from PubChem BioAssay.
Inconclusive results are not listed.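 Rule for the calls, unless noted: active = RAM network inhibition above 8.4% in each of two replicates, 3 SD over the compound average; inconclusive = above 8.4% inhibition in only one replicate; inactive = 8.4% inhibition or less in each replicate.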

What was measured:
[1] = OD615 S. cerevisiae growth inhibition, permissive medium, pilot counter-assay, permissive growth control for S. cerevisiae lifespan shortening project (AID 705;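 active = growth inhibition above 25% in both replicates, a cutoff set 3 SD above the mean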); details: OD615, 24 h, at 10 µM, active compounds read high
Summary of the method: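 System: Engineered DeaD yeast | Buffer or medium: SC raffinose/galactose permissive medium | Incubation: Cells pre-grown 4 h, then 24 h compound exposure, 30 °C humidified | Measured by: Absorbance (optical density) at 615 nm | Read-out: Reduction in yeast growth (OD615)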

[2] = Restrictive medium S. cerevisiae growth inhibition, OD615, pilot screen of yeast lifespan reduction project, restrictive growth control (AID 706;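 active = growth inhibition above a set limit, 3 SD over mean compound inhibition, in both replicates, cut at about 43% in these data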;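 note: modified DeaD lifespan yeast strain shifted to restrictive glucose medium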); details: OD615, 48 h, at 10 µM, active compounds read high
Summary of the method: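 Material: modified S. cerevisiae; Medium: glucose-based CSMM-D restrictive medium; Compound dosing: one concentration, 10 µM final, 0.25% DMSO; Incubation: 48 h compound exposure at 30 °C; Measured by: OD615.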

[3] = viability gain of MRP-1-high H69AR cells under doxorubicin, pilot screen, MRP-1 activator project, CellTiter-Glo, duplicate (AID 807;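 active = viability increase at or above a cutoff of the median across tested compounds plus 3 SD, cut at about 8.5% in these data, passing the limit was not always enough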;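 note: compound pretreatment 18-22 h then 72 h combined with doxorubicin; 0% = doxorubicin alone and 100% = vehicle without doxorubicin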); details: H69AR viability with doxorubicin, CellTiter-Glo luminescence; at 10 µM; active compounds read high
[4] = growth suppression of beta-catenin knockout HCT116, pilot screen, human colon tumor cells (AID 823;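 active = cell viability at or below a set limit in both duplicate runs, the limit being the all-compound median minus 4 SD, cut at about 23% in these data, passing the limit was not always enough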;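 note: 0% = wells killed by 20 µM Hyamine and 100% = untreated DMSO cell wells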); details: CellTiter-Glo, 60 h, at 10 µM, active compounds read low
[5] = growth suppression of PTEN-deleted HCT116, pilot screen, cell-based, HCT116 clonal line, CellTiter-Glo (AID 824;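 active = viability at or below 27.92% in each of two runs, the all-compound median minus 4 SD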;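 note: 0% = 20 µM Hyamine control and 100% = vehicle cell control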); details: 60 h, at 10 µM, active compounds read low
[6] = inhibitors of the yeast RAM network, pilot screen, dse1pr::URA3 reporter, 5-FOA selection (AID 869;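 active = inhibition over a set limit, the all-compound mean plus 3 SD, in both replicate runs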;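 note: 0% = DMSO wells with no growth and 100% = 10 µM 1-NA-PP1 with full growth; RAM network block rescues cells from 5-FOA so hits raise OD615 growth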); details: S. cerevisiae dse1pr::URA3 5-FOA growth, OD615, 2 d; at 10 µM; active compounds read high; strain carries analog-sensitive mutant Cbk1 kinase
[7] = RAM signaling pathway blockade in yeast – S. cerevisiae, Pdr1DBD-CYC8 efflux-inhibited sensitized strain, primary screen (AID 1298);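 note: 0% = DMSO untreated cells without growth and 100% = 10 µM 1-NA-PP1 full growth; higher means more yeast growth rescued from 5-FOA killing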; details: S. cerevisiae cbk1-as DSE1-URA3 strain, 5-FOA growth OD615, 2 d; at 50 µM; active compounds read high

O=C(O)c1n[nH]c2ccccc12
inactive: growth inhibition [1] -1.77% | growth inhibition [2] -21.2% | viability increase [3] -2.36% | viability [4] 99.2% | viability [5] 95.6% | inhibition [6] 0.89% | RAM network inhibition [7] 0.16%

COc1cccc(-c2nc(C(N)=O)c3[nH]c(=O)n(-c4cccc(Cl)c4)c3n2)c1OC
inactive: growth inhibition [1] -21.4% | growth inhibition [2] -28.5% | viability increase [3] -4.45% | viability [4] 75.5% | viability [5] 72.5% | inhibition [6] 4.14% | RAM network inhibition [7] 3.65%

COc1ccc(-n2nc3cc(C)c(NC(=O)CC(C)C)cc3n2)cc1
inactive: growth inhibition [1] -7.39% | growth inhibition [2] -3.86% | viability increase [3] -0.97% | viability [4] 94% | viability [5] 92.2% | inhibition [6] 0.405% | RAM network inhibition [7] 3.76%

CCCCNc1nc2c(c(=O)n(C)c(=O)n2C)n1CCC
inactive: growth inhibition [1] -8.32% | growth inhibition [2] -0.415% | viability increase [3] 0.36% | viability [4] 97.1% | viability [5] 96% | inhibition [6] -0.375% | RAM network inhibition [7] 1.74%

Cc1cc(C)c2c3c(c(-c4ccccc4)n2n1)c(=O)n(C)c(=O)n3C
inactive: growth inhibition [1] -9.68% | growth inhibition [2] -1.79% | viability increase [3] -1.8% | viability [4] 101% | viability [5] 94% | inhibition [6] 2.26% | RAM network inhibition [7] 5.77%

O=C(NCCc1ccccc1)c1ccncc1
inactive: growth inhibition [1] -5.38% | growth inhibition [2] 4.46% | viability increase [3] -0.91% | viability [4] 88.8% | viability [5] 93.5% | inhibition [6] 1.67% | RAM network inhibition [7] 0.86%

COc1cccc(-c2nc(CS(=O)(=O)CC(=O)N3CCN(C4CCCCC4)CC3)c(C)o2)c1
inactive: growth inhibition [1] 1.34% | growth inhibition [2] -1.93% | viability increase [3] -2.59% | viability [4] 86.4% | viability [5] 100% | inhibition [6] 0.41% | RAM network inhibition [7] 3.35%

Cc1ccc(OCCNC(=O)c2ccccc2N)cc1
inactive: growth inhibition [1] 1.82% | growth inhibition [2] -18.1% | viability increase [3] -2.73% | viability [4] 103% | viability [5] 97.6% | inhibition [6] 0.785% | RAM network inhibition [7] -0.05%

CCOCCn1c(COc2ccccc2)nc2ccccc21
inactive: growth inhibition [1] -6.72% | growth inhibition [2] 1.93% | viability increase [3] -2.53% | viability [4] 83.8% | viability [5] 81.9% | inhibition [6] 1.88% | RAM network inhibition [7] 6.89%

CC(=O)N1CCN(c2ccc(NCc3ccc(C)s3)cc2)CC1
inactive: growth inhibition [1] -5.79% | growth inhibition [2] 8.29% | viability increase [3] -2.32% | viability [4] 99% | viability [5] 95% | inhibition [6] 1.92% | RAM network inhibition [7] 7.94%

Cc1cc(C(=O)NCc2ccco2)cs1
inactive: growth inhibition [1] -6.77% | growth inhibition [2] -6.79% | viability increase [3] -2.37% | viability [4] 106% | viability [5] 99.9% | inhibition [6] 2.28% | RAM network inhibition [7] -0.32%

c1ccc(CNc2nc3ccccc3n3cnnc23)nc1
inactive: growth inhibition [1] -13.7% | growth inhibition [2] -8.93% | viability increase [3] -1.36% | viability [4] 105% | viability [5] 88.5% | inhibition [6] -0.44% | RAM network inhibition [7] 3.37%

CCOC(=O)N1CCC(NC(=O)CCc2c(C)nc3c(c(C)nn3-c3ccccc3)c2C)CC1
inactive: growth inhibition [1] -8.02% | growth inhibition [2] 0.22% | viability increase [3] -1.37% | viability [4] 100% | viability [5] 89.5% | inhibition [6] 2.38% | RAM network inhibition [7] 4.08%

CCOCCCNC(=O)C(NC(=O)c1cnccn1)c1ccc(OC)cc1 (configuration not stated)
inactive: growth inhibition [1] -8.29% | growth inhibition [2] -6.63% | viability increase [3] 1.76% | viability [4] 102% | viability [5] 95.7% | inhibition [6] 1.81% | RAM network inhibition [7] 2.15%

O=C(c1ccccc1)N1CCn2c(nc3ccccc32)C1
inactive: growth inhibition [1] 3.33% | growth inhibition [2] 2.58% | viability increase [3] -0.73% | viability [4] 98.2% | viability [5] 98.2% | inhibition [6] 0.5% | RAM network inhibition [7] 6.85%

CNc1nc(SCC(=O)OC)nc(N2CCOCC2)n1
inactive: growth inhibition [1] -11.7% | growth inhibition [2] -14.8% | viability increase [3] -1.78% | viability [4] 93.9% | viability [5] 89.3% | inhibition [6] 1.14% | RAM network inhibition [7] 3.47%

CCc1nnc(NC(=O)c2ccc(OC)cc2OC)s1
inactive: growth inhibition [1] 16.6% | growth inhibition [2] 3.21% | viability increase [3] -1.32% | viability [4] 109% | viability [5] 102% | inhibition [6] 1.68% | RAM network inhibition [7] 2.76%

CCc1ccc2nc(NC3=NCN(CCOC)CN3)nc(C)c2c1
inactive: growth inhibition [1] -2.2% | growth inhibition [2] -4.05% | viability increase [3] -2.81% | viability [4] 63% | viability [5] 66.9% | inhibition [6] 1.18% | RAM network inhibition [7] -1.8%

COc1ccc(C(=O)Nc2nncs2)cc1S(=O)(=O)N1CC(c2ccccc2)CC1=O (configuration not stated)
inactive: growth inhibition [1] -12.7% | growth inhibition [2] 18% | viability increase [3] 0.31% | viability [4] 101% | viability [5] 87% | inhibition [6] 0.92% | RAM network inhibition [7] 3.31%

COc1ccc(N=C2SC(C(=O)O)CC(=O)N2C)cc1 (configuration not stated)
inactive: growth inhibition [1] -5.94% | growth inhibition [2] 7.82% | viability increase [3] -0.87% | viability [4] 98.1% | viability [5] 101% | inhibition [6] 0.35% | RAM network inhibition [7] 3.61%

COc1ccc(OCC(=O)Nc2cccc(C(C)=O)c2)cc1
inactive: growth inhibition [1] 0.595% | growth inhibition [2] 15.9% | viability increase [3] -0.88% | viability [4] 93.9% | viability [5] 94.6% | inhibition [6] 0.74% | RAM network inhibition [7] 2.7%

CCOC(=O)N1CCC(NC(=O)Cn2cc3c(n2)CCCC3)CC1
inactive: growth inhibition [1] -1.57% | growth inhibition [2] -0.65% | viability increase [3] -3.35% | viability [4] 107% | viability [5] 92.5% | inhibition [6] 2.6% | RAM network inhibition [7] 2.81%

CCCCN=C(C)C1=C(O)CSC1=O
inactive: growth inhibition [1] -1.78% | growth inhibition [2] 4.99% | viability increase [3] -1.7% | viability [4] 104% | viability [5] 99.7% | inhibition [6] 2% | RAM network inhibition [7] 3.8%

N#CCCN1CCN(S(=O)(=O)c2ccc(S(=O)(=O)N3CCCC3)cc2)CC1
inactive: growth inhibition [1] 0.995% | growth inhibition [2] 7.04% | viability increase [3] 1.73% | viability [4] 101% | viability [5] 104% | inhibition [6] 1.29% | RAM network inhibition [7] 8.15%

O=C(CC1Oc2ccccc2NC1=O)NC1CCCC1 (configuration not stated)
inactive: growth inhibition [1] 1.69% | growth inhibition [2] 2.71% | viability increase [3] 0.05% | viability [4] 103% | viability [5] 102% | inhibition [6] 1.33% | RAM network inhibition [7] 0.1%

CC(=O)c1ccc(OCC(O)CN2CCN(c3ccccn3)CC2)cc1 (configuration not stated)
inactive: growth inhibition [1] 2.13% | growth inhibition [2] 4.88% | viability increase [3] 0.37% | viability [4] 102% | viability [5] 103% | inhibition [6] 1.18% | RAM network inhibition [7] 2.51%

COc1ccc(N2CCN(C(=O)C(Cc3ccccc3)n3cccc3)CC2)cc1 (configuration not stated)
inactive: growth inhibition [1] -14.4% | growth inhibition [2] -6.94% | viability increase [3] -2.94% | viability [4] 84.9% | viability [5] 82.6% | inhibition [6] 1.7% | RAM network inhibition [7] 6.88%

O=C(CSc1nccn1-c1ccc(Cl)cc1)NCc1ccc2c(c1)OCO2
inactive: growth inhibition [1] -14.6% | growth inhibition [2] -8.19% | viability increase [3] -0.8% | viability [4] 96.3% | viability [5] 89.5% | inhibition [6] 1.3% | RAM network inhibition [7] 2.26%

C=CCn1c(=N)c(C(=O)NCCCOC)cc2c(=O)n3cccc(C)c3nc21
inactive: growth inhibition [1] 2.23% | growth inhibition [2] 0.115% | viability increase [3] -2.3% | viability [4] 83.8% | viability [5] 88.5% | inhibition [6] 0.4% | RAM network inhibition [7] -0.47%

COC(=O)Cn1c(=NC(=O)C2CC2)sc2c(C)cc(C)cc21
inactive: growth inhibition [1] -12.3% | growth inhibition [2] -19% | viability increase [3] -2.07% | viability [4] 92.9% | viability [5] 91.4% | inhibition [6] 0.27% | RAM network inhibition [7] 4.34%

CC(=O)NC(CCS(C)(=O)=O)C(=O)Nc1cc(C)ccc1C (configuration not stated)
inactive: growth inhibition [1] -10.6% | growth inhibition [2] -20% | viability increase [3] 0.57% | viability [4] 98.5% | viability [5] 94.3% | inhibition [6] 2.23% | RAM network inhibition [7] 3.07%

CCCCCn1c(SCC(=O)OC)nc2c1c(=O)[nH]c(=O)n2C
inactive: growth inhibition [1] -16.6% | growth inhibition [2] -10.6% | viability increase [3] -0.86% | viability [4] 103% | viability [5] 102% | inhibition [6] 1.29% | RAM network inhibition [7] 0.79%

O=C(Nc1nccs1)C1CCN(S(=O)(=O)c2cccnc2)CC1
inactive: growth inhibition [1] -4.93% | growth inhibition [2] 3.12% | viability increase [3] -0.26% | viability [4] 102% | viability [5] 101% | inhibition [6] 0.905% | RAM network inhibition [7] -0.78%

CCOC(=O)C1CCN(C(=O)c2cc3c(-c4ccc(OC)c(OC)c4)nn(C)c3s2)CC1
inactive: growth inhibition [1] -7.02% | growth inhibition [2] -7.66% | viability increase [3] -2.04% | viability [4] 107% | viability [5] 98.9% | inhibition [6] 0.595% | RAM network inhibition [7] 5.7%

C=C(C)CSc1nnc(-c2cc(OC)c(OC)c(OC)c2)n1N
inactive: growth inhibition [1] 8.03% | growth inhibition [2] 7.75% | viability increase [3] -1.01% | viability [4] 95.2% | viability [5] 97.8% | inhibition [6] 0.94% | RAM network inhibition [7] 4%

CCN(CC)CCCN1C(=O)C(O)=C(C(=O)c2ccc(C)o2)C1c1cccs1 (configuration not stated)
inactive: growth inhibition [1] 0.37% | growth inhibition [2] -6.93% | viability increase [3] -4.04% | viability [4] 97.5% | viability [5] 96.2% | inhibition [6] 2.01% | RAM network inhibition [7] 2.8%
